In ChEMBL document CHEMBL3046448, “Design and syntheses of novel phthalazin-1(2H)-one derivatives as acetohydroxyacid synthase inhibitors” (J Agric Food Chem, 2006) one finds Ki and inhibition of growth data, which are given here for nine molecules.

Assay [1] deals with T1, Acetolactate synthase, chloroplastic (Arabidopsis thaliana, UniProt P17597).
T1 sequence (P17597 whole entry): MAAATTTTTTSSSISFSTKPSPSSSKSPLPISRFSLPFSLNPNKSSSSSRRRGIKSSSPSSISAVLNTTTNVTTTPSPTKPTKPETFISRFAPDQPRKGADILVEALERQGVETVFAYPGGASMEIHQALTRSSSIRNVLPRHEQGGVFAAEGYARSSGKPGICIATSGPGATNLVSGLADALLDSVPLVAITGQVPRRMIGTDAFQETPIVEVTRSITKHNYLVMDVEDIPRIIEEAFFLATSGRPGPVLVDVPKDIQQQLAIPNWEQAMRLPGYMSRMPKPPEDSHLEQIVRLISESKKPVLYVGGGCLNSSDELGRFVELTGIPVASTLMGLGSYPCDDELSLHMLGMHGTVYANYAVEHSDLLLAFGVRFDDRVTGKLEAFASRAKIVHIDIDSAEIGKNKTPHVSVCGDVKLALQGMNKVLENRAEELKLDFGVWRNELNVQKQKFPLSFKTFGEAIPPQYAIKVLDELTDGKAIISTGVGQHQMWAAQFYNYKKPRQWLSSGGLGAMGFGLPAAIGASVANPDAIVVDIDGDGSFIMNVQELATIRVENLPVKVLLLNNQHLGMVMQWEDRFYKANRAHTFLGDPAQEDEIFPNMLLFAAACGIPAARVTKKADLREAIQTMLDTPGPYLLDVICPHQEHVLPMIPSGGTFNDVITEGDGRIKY
The experiment in a line: Inhibition of wild type Arabidopsis thaliana acetohydroxyacid synthase.

For assay [2], the system named is Amaranthus retroflexus. The experiment in a line: Herbicidal activity against Amaranthus retroflexus assessed as growth inhibition at 150 g ai/ha applied as pre-emergence treatment 24 hr after weeds seeds sowing under green house conditions measured 15 days post compound treatment. The class given is functional. The following applies: read-out: GI. In outline:
(§1)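 Pre-emergence spray applied 24 h after sowing weeds in pots in a greenhouse. Clay soil: pH 6.5, 1.6% organic matter, 37.3% clay, CEC 12.1 cmol/kg. Formulation: 100 g/L emulsified concentrate (DMF solvent, TW-80 emulsifier) diluted with water to 150 g ai/ha. Untreated and DMF-treated controls. Growth inhibition judged visually at 15 days: ++ >80%, + 50-80%, − <50%.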

Assay [3] concerns Echinochloa crus-galli. The assay can be described thus: Herbicidal activity against Echinochloa crus-galli (barnyard grass) assessed as growth inhibition at 150 g ai/ha applied as post-emergence treatment under green house conditions measured 15 days post compound treatment. The class given is functional. The settings on record: 360 h, read-out: GI. In outline:
(§2)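 Monocot weeds grown in pots in a greenhouse and sprayed post-emergence at the one-leaf stage. Clay soil: pH 6.5, 1.6% organic matter, 37.3% clay, CEC 12.1 cmol/kg. Formulation: 100 g/L emulsified concentrate (DMF, TW-80) diluted with water to 150 g ai/ha. Untreated and DMF controls included. Growth inhibition scored visually after 15 days: ++ >80%, + 50-80%, − <50%.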

Assay [4] deals with Brassica juncea. The assay can be described thus: Herbicidal activity against Brassica juncea assessed as growth inhibition at 150 g ai/ha applied as pre-emergence treatment 24 hr after weeds seeds sowing under green house conditions measured 15 days post compound treatment. The class given is functional. The settings on record: read-out: GI. An outline of the steps: as §1
Assay [5] relates to Brassica juncea. The assay can be described thus: Herbicidal activity against Brassica juncea assessed as growth inhibition at 150 g ai/ha applied as post-emergence treatment under green house conditions measured 15 days post compound treatment. Format: functional. The following applies: 360 h, read-out: GI. An outline of the steps:
(§3)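 Post-emergence spray on pot-grown dicot weeds at the two-leaf stage in a greenhouse. Clay soil: pH 6.5, 1.6% organic matter, 37.3% clay, CEC 12.1 cmol/kg. Formulation: 100 g/L DMF/TW-80 emulsified concentrate, water-diluted to 150 g ai/ha. Untreated and DMF solvent controls. Visual inhibition rating at 15 days: ++ >80%, + 50-80%, − <50%.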

Assay [6] relates to Digitaria sanguinalis. The experiment in a line: Herbicidal activity against Digitaria sanguinalis (hairy crabgrass) assessed as growth inhibition at 150 g ai/ha applied as post-emergence treatment under green house conditions measured 15 days post compound treatment. The class given is functional. The following applies: 360 h, read-out: GI. An outline of the steps:
as §2

Assay [7] has as its system Amaranthus retroflexus. The assay can be described thus: Herbicidal activity against Amaranthus retroflexus assessed as growth inhibition at 150 g ai/ha applied as post-emergence treatment under green house conditions measured 15 days post compound treatment. Format: functional. The settings on record: 360 h, read-out: GI. In outline: as §3
Assay [8] has as its system Setaria viridis. The experiment in a line: Herbicidal activity against Setaria viridis (green foxtail) assessed as growth inhibition at 150 g ai/ha applied as post-emergence treatment under green house conditions measured 15 days post compound treatment. Format: functional. The settings on record: 360 h, read-out: GI. In outline:
as §2

Assay [9] relates to Echinochloa crus-galli. The assay can be described thus: Herbicidal activity against Echinochloa crus-galli (barnyard grass) assessed as growth inhibition at 150 g ai/ha applied as pre-emergence treatment 24 hr after weeds seeds sowing under green house conditions measured 15 days post compound treatment. The class given is functional. The settings on record: read-out: GI. In outline: as §1

The subject of assay [10] is Digitaria sanguinalis. The experiment in a line: Herbicidal activity against Digitaria sanguinalis (hairy crabgrass) assessed as growth inhibition at 150 g ai/ha applied as pre-emergence treatment 24 hr after weeds seeds sowing under green house conditions measured 15 days post compound treatment. The settings on record: read-out: GI. Format: functional. An outline of the steps:
as §1

The test system of assay [11] is Chenopodium album. The assay can be described thus: Herbicidal activity against Chenopodium album assessed as growth inhibition at 150 g ai/ha applied as post-emergence treatment under green house conditions measured 15 days post compound treatment. Format: functional. The settings on record: 360 h, read-out: GI. An outline of the steps:
as §3

Assay [12] deals with Chenopodium album. The assay can be described thus: Herbicidal activity against Chenopodium album assessed as growth inhibition at 150 g ai/ha applied as pre-emergence treatment 24 hr after weeds seeds sowing under green house conditions measured 15 days post compound treatment. The class given is functional. The following applies: read-out: GI. In outline: as §1
In assay [13] the test system is Setaria viridis. The experiment in a line: Herbicidal activity against Setaria viridis (green foxtail) assessed as growth inhibition at 150 g ai/ha applied as pre-emergence treatment 24 hr after weeds seeds sowing under green house conditions measured 15 days post compound treatment. Format: functional. The settings on record: read-out: GI. An outline of the steps: as §1

The term Ki denotes the dissociation constant of the complex between target and ligand, obtained from inhibition or displacement. High values mean weaker binding, low ones tighter binding.

Molecule `COc1cc(OC)nc(Oc2cccc3c(C)nn(CC(=O)OC(C)(C)C)c(=O)c23)n1` came in with a Ki in assay [1] of 1560 µM. Moreover, the inhibition of growth at 150 g/ha in the assay on Amaranthus retroflexus [2], in the assay on Echinochloa crus-galli [3], in the assay on Brassica juncea [4], in the assay on Brassica juncea [5], with Digitaria sanguinalis [6] and with Amaranthus retroflexus [7] was less than 50% throughout. Besides, the inhibition of growth at 150 g/ha in the assay on Setaria viridis [8], in the assay with Echinochloa crus-galli [9], in the assay with Digitaria sanguinalis [10], with Chenopodium album [11], in the assay on Chenopodium album [12] and in the assay with Setaria viridis [13] was less than 50% in each case.

Consider `COc1cc(OC)nc(Oc2cccc3c(C)nn(Cc4ccccc4Cl)c(=O)c23)n1`, for which the Ki in [1] amounted to 210 µM. Moreover, the inhibition of growth at 150 g/ha in the assay with Amaranthus retroflexus [2], with Echinochloa crus-galli [3], in the assay with Brassica juncea [4], in the assay on Brassica juncea [5], in the assay with Digitaria sanguinalis [6] and in the assay with Amaranthus retroflexus [7] was less than 50% in each case. Moreover, the inhibition of growth at 150 g/ha in the assay on Setaria viridis [8], with Echinochloa crus-galli [9], with Digitaria sanguinalis [10], in the assay on Chenopodium album [11], with Chenopodium album [12] and in the assay on Setaria viridis [13] was less than 50% each time.

Turning to `COc1cc(OC)nc(Oc2cccc3c(C)nn(Cc4ccc(F)cc4F)c(=O)c23)n1`, the Ki in assay [1] was 1040 µM. The inhibition of growth at 150 g/ha in the assay on Amaranthus retroflexus [2] is less than 50%; with Echinochloa crus-galli [3], 50%; with Brassica juncea [4], less than 50%; in the assay with Brassica juncea [5], 50%; in the assay on Digitaria sanguinalis [6], less than 50%; in the assay on Amaranthus retroflexus [7], greater than 80%. Besides, the inhibition of growth at 150 g/ha in the assay on Setaria viridis [8] is 50%; in the assay with Echinochloa crus-galli [9] it was less than 50%; with Digitaria sanguinalis [10], less than 50%; with Chenopodium album [11], less than 50%; in the assay on Chenopodium album [12], less than 50%; in the assay on Setaria viridis [13], less than 50%.

For `C=CCn1nc(C)c2cccc(Oc3nc(OC)cc(OC)n3)c2c1=O`, the Ki in [1] came to 5250 µM. In addition, the inhibition of growth at 150 g/ha is less than 50% with Amaranthus retroflexus [2]; greater than 80% in the assay with Echinochloa crus-galli [3]; less than 50% in the assay with Brassica juncea [4]; less than 50% in the assay with Brassica juncea [5]; 50% with Digitaria sanguinalis [6]; greater than 80% in the assay with Amaranthus retroflexus [7]. The inhibition of growth at 150 g/ha was greater than 80% in the assay on Setaria viridis [8]; less than 50% in the assay on Echinochloa crus-galli [9]; less than 50% with Digitaria sanguinalis [10]; 50% in the assay with Chenopodium album [11]; less than 50% with Chenopodium album [12]; less than 50% in the assay on Setaria viridis [13].

For the molecule `COc1cc(OC)nc(Oc2cccc3c(C)nn(Cc4ccc(C)cc4)c(=O)c23)n1`, the Ki in assay [1] worked out at 637 µM. For the same molecule, the inhibition of growth at 150 g/ha in the assay on Amaranthus retroflexus [2], with Echinochloa crus-galli [3], in the assay on Brassica juncea [4], in the assay on Brassica juncea [5], in the assay with Digitaria sanguinalis [6] and in the assay with Amaranthus retroflexus [7] was less than 50% each time. Further, the inhibition of growth at 150 g/ha in the assay on Setaria viridis [8], in the assay on Echinochloa crus-galli [9], with Digitaria sanguinalis [10], in the assay with Chenopodium album [11], in the assay with Chenopodium album [12] and in the assay with Setaria viridis [13] was less than 50% each time.

Take `CCc1ccc(C(=O)n2nc(C)c3cccc(Oc4nc(OC)cc(OC)n4)c3c2=O)cc1`: the Ki in [1] came to 710 µM. Moreover, the inhibition of growth at 150 g/ha was less than 50% in the assay with Amaranthus retroflexus [2]; 50% in the assay with Echinochloa crus-galli [3]; less than 50% with Brassica juncea [4]; 50% in the assay on Brassica juncea [5]; less than 50% in the assay with Digitaria sanguinalis [6]; greater than 80% in the assay with Amaranthus retroflexus [7]. Also, the inhibition of growth at 150 g/ha in the assay on Setaria viridis [8] was 50%; with Echinochloa crus-galli [9], less than 50%; in the assay on Digitaria sanguinalis [10], less than 50%; in the assay on Chenopodium album [11] it was 50%; in the assay with Chenopodium album [12] it was less than 50%; with Setaria viridis [13], less than 50%.

Regarding `CCCn1nc(C)c2cccc(Oc3nc(OC)cc(OC)n3)c2c1=O`, in assay [1], the Ki came to 1660 µM. Moreover, the inhibition of growth at 150 g/ha in the assay on Amaranthus retroflexus [2] was less than 50%; in the assay with Echinochloa crus-galli [3], 50%; with Brassica juncea [4], less than 50%; in the assay on Brassica juncea [5], 50%; with Digitaria sanguinalis [6], 50%; with Amaranthus retroflexus [7], greater than 80%. Moreover, the inhibition of growth at 150 g/ha with Setaria viridis [8] was 50%; with Echinochloa crus-galli [9], less than 50%; in the assay on Digitaria sanguinalis [10] it was less than 50%; in the assay with Chenopodium album [11], 50%; with Chenopodium album [12] it was less than 50%; in the assay with Setaria viridis [13], less than 50%.

Consider `COc1cc(OC)nc(Oc2cccc3c(C)nn(Cc4ccc(Br)cc4)c(=O)c23)n1`, for which the Ki in [1] was 310 µM. The inhibition of growth at 150 g/ha in the assay with Amaranthus retroflexus [2], in the assay with Echinochloa crus-galli [3], in the assay on Brassica juncea [4], in the assay with Brassica juncea [5], in the assay with Digitaria sanguinalis [6] and in the assay with Amaranthus retroflexus [7] was less than 50% in each case. For the same molecule, the inhibition of growth at 150 g/ha in the assay with Setaria viridis [8], with Echinochloa crus-galli [9], in the assay with Digitaria sanguinalis [10], in the assay on Chenopodium album [11], in the assay with Chenopodium album [12] and in the assay with Setaria viridis [13] was less than 50% each time.

Consider `COc1cc(OC)nc(Oc2cccc3c(C)n[nH]c(=O)c23)n1`, for which the affinity in assay [1], expressed as Ki, was 789 µM. The inhibition of growth at 150 g/ha with Amaranthus retroflexus [2] is less than 50%; in the assay on Echinochloa crus-galli [3] it was greater than 80%; in the assay with Brassica juncea [4], less than 50%; in the assay on Brassica juncea [5], less than 50%; in the assay on Digitaria sanguinalis [6], greater than 80%; in the assay with Amaranthus retroflexus [7], greater than 80%. For the same molecule, the inhibition of growth at 150 g/ha in the assay with Setaria viridis [8] was greater than 80%; in the assay with Echinochloa crus-galli [9] it was less than 50%; in the assay with Digitaria sanguinalis [10] it was less than 50%; in the assay with Chenopodium album [11], 50%; in the assay on Chenopodium album [12] it was less than 50%; in the assay with Setaria viridis [13], less than 50%.
